Experimental findings from PubChem BioAssay are described below.

Experiment [1] can be described thus: inhibitors of TNFa-induced NFkB p65 translocation, primary screen, imaging, HUVEC, MLSMR starter and 10KST1 sets (AID 438;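 active = inhibition above 20% together with a positive visual image hit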;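 also: compound added about 3h40 before a 20 min TNFalpha stimulation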;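 as to inhibition: signal is the nuclear over cytoplasmic p65 intensity ratio per well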). The note with it: HUVEC TNFa-induced p65 nuclear translocation; cell count: measured here: nuclei count (cytotoxicity indicator), at 2.08 µM; inhibition: at 2 µM, stronger effect = higher value, 0% TNFa-plus-vehicle, 100% no-TNFa wells.
A short description of experiment [2]: inhibitors of mutant huntingtin aggregation, primary screen, imaging, exon1htt(103Q)mCFP cells, high-content imaging (AID 483;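 active = visual image review flags a hit and inhibition of aggregation exceeds 20%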;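 also: compound exposure lasted 3 days before fixation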;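 as to nuclei count: percent of the per-plate median nuclei count of sample wells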). The conditions noted are these: exon1htt(103Q)mCFP cell line, aggregate imaging, at 2 µM; inhibition of aggregation: stronger effect = higher value; nuclei count: measured here: cell count, toxicity.
Experiment [3] is described as follows: inhibitors of E-selectin induction by TNFa, primary screen, imaging, HUVEC, immunofluorescence, MLSMR starter and 10KST1 sets (AID 487;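 active = visually confirmed hit in the image check and inhibition above 20%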;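 as to inhibition: signal is fraction of cell area covered by stained E-selectin grains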;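 as to nuclei count: 100% = median nuclei count of all wells on the same plate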). The note with it: HUVEC TNFalpha-induced E-selectin immunofluorescence imaging, at 2 µM; inhibition: stronger effect = higher value; nuclei count: measured here: cell number, toxicity.
For experiment [4], the target named is Voltage-gated potassium channel subunit beta-2 (Rattus norvegicus) (UniProt P62483). Nature of the experiment: KvBeta enzyme negative modulators, primary screen, biochemical, NADPH fluorescence (AID 622;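 active = fluorescence slope higher than the sample average by over 3 SD, cut at about -0.22 in these data, passing the limit was not always enough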;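 also: slope of raw intensity against log time taken from 70 to 1610 s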). The conditions noted are these: recombinant KvBeta, 4-cyanobenzaldehyde reduction, at 10 µM, stronger effect = higher value.
Voltage-gated potassium channel subunit beta-2 (Rattus norvegicus), sequence (P62483 whole entry, looked up): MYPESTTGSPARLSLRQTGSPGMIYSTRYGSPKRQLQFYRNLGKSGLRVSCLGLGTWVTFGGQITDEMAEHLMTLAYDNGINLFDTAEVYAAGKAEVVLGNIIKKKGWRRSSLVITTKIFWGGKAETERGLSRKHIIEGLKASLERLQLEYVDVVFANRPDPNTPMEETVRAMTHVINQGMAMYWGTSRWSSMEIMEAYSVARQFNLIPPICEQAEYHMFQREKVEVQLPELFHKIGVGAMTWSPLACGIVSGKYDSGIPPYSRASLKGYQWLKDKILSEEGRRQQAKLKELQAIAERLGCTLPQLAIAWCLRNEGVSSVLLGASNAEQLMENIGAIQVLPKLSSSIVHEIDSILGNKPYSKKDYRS
Experiment [5] shares this target. Description: KvBeta positive modulators, primary screen, biochemical, NADPH fluorescence (AID 623;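 active = NADPH fluorescence slope more negative than the mean of all samples by about 3 SD, 99.7% confidence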;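 also: fluorescence intensity change per second fitted from 20 to 320 s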). The conditions noted are these: Recombinant KvBeta, NADPH fluorescence decrease slope, 10 min; at 10 µM; stronger effect = lower value.
Experiment [6] addresses Muscarinic acetylcholine receptor M4 (Homo sapiens) (UniProt P08173). Nature of the experiment: compounds altering M4/GIRK thallium flux, either direction, primary screen, M4 allosteric agonist project, cell-based, HEK293 M4/GIRK, BTC-AM (AID 625).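 Also: thallium influx through GIRK channels coupled to M4 in HEK293 cells with BTC-AM dye.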 The note with it: at 10 µM, actives lie on both sides. The method, boiled down:
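assay system = HEK293 cells with M4 receptor and GIRK channels | medium = pH 7.3 thallium assay buffer | doses = 10 µM final, single point | timing = cells overnight at 37 °C, BTC-AM loading 1 h, reads 2 min total | signal = BTC-AM fluorescence, 1 Hz kinetic reads | read-out = post-addition slope, 15–24 s, of baseline-normalized fluorescence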

Experiment [7] in a line: inhibitors of Sendai virus-induced IRF3 signaling, primary screen, TLR/RLR signaling modifier project, cell-based, Sendai virus stimulus, luciferase, 10K MLSCN set (AID 602276;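 active = inhibition at or above 50% at 10 µM; inactive = inhibition below 50%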;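 also: firefly luciferase from ISG56 promoter only with Renilla not read in this screen; 0% = Sendai virus plus DMSO and 100% = medium plus DMSO without virus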). The conditions noted are these: HEK293 RL24 IRF3 luciferase reporter, at 10 µM, stronger effect = higher value. On the technique in general: In a reporter assay the amount or activity of a reporter protein is the signal.

Experiment [8] is described as follows: inhibitors of poly I:C-induced TLR3 signaling, primary screen, cell-based, poly I:C stimulus, luciferase, 10K MLSCN set (AID 602277;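 active = inhibition of the reporter signal at or above 50%; inactive = inhibition below 50%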). The conditions noted are these: HEK293-TLR3 RL24 IRF3 luciferase reporter, at 10 µM, stronger effect = higher value.

Activity calls are given as the source filed them.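 The calls were made as follows, unless noted: active = fluorescence slope after compound addition differing from the mean of all tested samples at 99.7% confidence, mostly higher but some lower; inactive = the rest.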

Muscarinic acetylcholine receptor M4 (Homo sapiens), sequence (P08173 whole entry, looked up): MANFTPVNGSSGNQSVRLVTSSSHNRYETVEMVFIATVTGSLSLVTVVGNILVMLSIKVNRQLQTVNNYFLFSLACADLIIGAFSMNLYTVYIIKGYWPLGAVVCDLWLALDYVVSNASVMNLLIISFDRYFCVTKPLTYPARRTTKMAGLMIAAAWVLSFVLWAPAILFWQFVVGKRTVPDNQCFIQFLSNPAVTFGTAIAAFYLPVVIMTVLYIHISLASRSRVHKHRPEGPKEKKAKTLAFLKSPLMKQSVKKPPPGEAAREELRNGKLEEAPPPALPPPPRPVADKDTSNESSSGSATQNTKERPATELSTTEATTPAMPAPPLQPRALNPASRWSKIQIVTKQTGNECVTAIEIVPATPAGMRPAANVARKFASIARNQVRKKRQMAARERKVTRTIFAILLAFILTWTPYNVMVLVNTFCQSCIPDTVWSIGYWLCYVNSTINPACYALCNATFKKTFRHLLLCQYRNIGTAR

Turning to `CCOC(=O)CNC(=O)c1c(C)nn(-c2ccccc2)c1Cl`, the cell count in experiment [1] amounted to 389. For the same compound, the inhibition in experiment [1] was 1.9% (inactive); in experiment [3], -152% (inactive); in experiment [7], -45.3% (inactive); in experiment [8] it was 99.2% (active). Further, the inhibition of aggregation in experiment [2] is 0.1% (inactive). The values for the nuclei count in experiment [2] and in experiment [3] were 56.2% and 127%, respectively. For the same compound, the figures for the fluorescence slope in experiment [4] and in experiment [6] were -0.571 (inactive) and 0.00495 (inactive), respectively. Further, the NADPH fluorescence slope in experiment [5] is -5.1e-06 (inactive).

For `COc1ccc(N2CCN(C(=O)CSc3nnc4n3C(C)(C)Cc3ccccc3-4)CC2)cc1`, the cell count in experiment [1] is 548. In addition, the inhibition was 7.7% (inactive) in experiment [1], -14.4% (inactive) in experiment [3], 4.92% (inactive) in experiment [7] and -6.84% (inactive) in experiment [8]. The inhibition of aggregation in experiment [2] was -9.9% (inactive). Also, the nuclei count in experiment [2] and in experiment [3] was 104% each time. In addition, the fluorescence slope was -0.572 (inactive) in experiment [4] and 0.00723 (inactive) in experiment [6]. The NADPH fluorescence slope in experiment [5] was -3.1e-05 (inactive).

Regarding `N#CC1=C(N)N(c2ccccc2)C2=C(C(=O)CCC2)C1c1cccs1` (configuration not stated), in experiment [1], the cell count is 610. Besides, the inhibition in experiment [1] is 0% (inactive); in experiment [3], -53.5% (inactive); in experiment [7], -12.6% (inactive); in experiment [8], -9.24% (inactive). Further, in experiment [2], the inhibition of aggregation was 3.8% (inactive). Besides, the nuclei count in experiment [2] worked out at 108%; in experiment [3], 98.1%. Moreover, the fluorescence slope in experiment [4] was -0.362 (inactive); in experiment [6], 0.00595 (inactive). Also, the NADPH fluorescence slope in experiment [5] is -4.2e-05 (inactive).

Turning to `Cc1nn(-c2ccccc2)c(C)c1C(=O)OCC(=O)c1c(N)n(CC(C)C)c(=O)n(C)c1=O`, the cell count in experiment [1] amounted to 486. The inhibition in experiment [1] was 4.2% (inactive); in experiment [3], -65.4% (inactive); in experiment [7], 4.86% (inactive); in experiment [8], -99.7% (inactive). Further, the inhibition of aggregation in experiment [2] was -2.5% (inactive). Also, the nuclei count in experiment [2] is 78.8%; in experiment [3] it was 127%. The results for the fluorescence slope in experiment [4] and in experiment [6] were -0.504 (inactive) and 0.00552 (inactive), respectively. The NADPH fluorescence slope in experiment [5] was 0.000168 (inactive).

As for `O=C(CSc1nc2[nH]ncc2c(=O)n1-c1ccccc1Br)NCc1ccco1`, the cell count in experiment [1] came to 517. Further, the inhibition is -24% (inactive) in experiment [1], -15.2% (inactive) in experiment [3], 22.2% (inactive) in experiment [7] and 28.1% (inactive) in experiment [8]. The inhibition of aggregation in experiment [2] is -8.3% (inactive). Also, the nuclei count in experiment [2] came to 83.4%; in experiment [3] it was 95%. The fluorescence slope is -0.549 (inactive) in experiment [4] and 0.00777 (inactive) in experiment [6]. In experiment [5], the NADPH fluorescence slope is -3.1e-05 (inactive).

For `N#CC(C(=O)Nc1ccccc1)=C1CCCCC1`, the cell count in experiment [1] was 356. Further, the inhibition is -8.4% (inactive) in experiment [1], -98.6% (inactive) in experiment [3], -3.44% (inactive) in experiment [7] and -28.2% (inactive) in experiment [8]. Moreover, in experiment [2], the inhibition of aggregation is -8% (inactive). The nuclei count in experiment [2] was determined as 108%; in experiment [3] it was 131%. The values for the fluorescence slope in experiment [4] and in experiment [6] were -0.516 (inactive) and 0.0049 (inactive), respectively. For the same compound, in experiment [5], the NADPH fluorescence slope was -4.4e-05 (inactive).

`CC(C)(C)c1cc(C(=S)N2CCN(CCO)CC2)cc(C(C)(C)C)c1O`: in experiment [1], the cell count turned out to be 667. Moreover, the inhibition in experiment [1] was -1.4% (inactive); in experiment [3], -150% (inactive); in experiment [7] it was 24.4% (inactive); in experiment [8], 29.9% (inactive). In addition, in experiment [2], the inhibition of aggregation is 10.4% (inactive). The results for the nuclei count in experiment [2] and in experiment [3] were 105% and 128%, respectively. Besides, the fluorescence slope in experiment [4] is -0.534 (inactive); in experiment [6] it was 0.00566 (inactive). The NADPH fluorescence slope in experiment [5] was -4.4e-05 (inactive).

The inhibition is the change of the read-out against control, counted positive when it falls.
